What was measured:
Melanocortin receptor 4 [1] = biological target: T1, Melanocortin receptor 4 (Homo sapiens, UniProt P32245); test: Stimulation of cAMP levels in the HEK293 cell line at 10 uM; assay type: functional, cell-based
Summary of the method: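 Agonism was measured as cAMP levels in HEK293 cells stably expressing human MC4R. The test ligand was applied at 10 μM, and the response was expressed relative to the response to α-MSH.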

Melanocortin receptor 4 [2] = biological target: T1, Melanocortin receptor 4; test: Inhibition of [125I]NDP-MSH (radioligand) binding to the hMC4R stably expressed in HEK293 cells; assay type: cell-based
Summary of the method: (§1)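 Competition binding was run on HEK293 cells stably transfected with human MC1R, MC3R, MC4R or MC5R, each receptor in its own line. The radioligand was [125I]-NDP-MSH. For the MC4R values, data are the average of two to three independent measurements.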

HEK293 [3] = test: (§2) Dose-dependent inhibition of cAMP production stimulated by 10 nM a-MSH in HEK293 cells; assay type: functional, cell-based, Homo sapiens
Summary of the method: (§3)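 Functional antagonism was measured as inhibition of cAMP production in HEK293 cells stably expressing human MC4R. Cells were stimulated with 10 nM α-MSH, and the test ligand was applied over a range of concentrations.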

Melanocortin receptor 4 [4] = biological target: T1, Melanocortin receptor 4; test: Inhibition of [125I]-AgRP(83132) (radioligand) binding to the hMC4R stably expressed in HEK293 cells; assay type: cell-based
Summary of the method: (§4)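 Competition binding was run on HEK293 cells stably transfected with human MC4R. The radioligand was [125I]-AgRP(83–132).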

Melanocortin receptor 3 [5] = biological target: T2, Melanocortin receptor 3 (Homo sapiens, UniProt P41968); test: Inhibition of [125I]-NDP-MSH (radioligand) binding to the human MC3R stably expressed in HEK293 cells; assay type: cell-based; summary of the method: as §1
[6] = biological target: Melanocyte-stimulating hormone receptor (Homo sapiens, UniProt Q01726); test: Inhibition of [125I]NDP-MSH (radioligand) binding to human MC1R at 10 um concentration stably expressed in HEK293 cells; assay type: cell-based; conditions: for Inhibition: hek293
Summary of the method: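 Competition binding was run on HEK293 cells stably expressing human MC1R, with [125I]-NDP-MSH as the radioligand. The value is percent inhibition of binding with the test ligand at 10 µM.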

Melanocortin receptor 5 = Melanocortin receptor 5 (Homo sapiens, UniProt P33032); test: Inhibition of [125I]NDP-MSH (radioligand) binding to the human MC5R stably expressed in HEK293 cells; assay type: cell-based; summary of the method: as §1
HEK293 [7] = test: as §2; assay type: functional, cell-based; conditions: Homo sapiens; summary of the method: as §3
Melanocortin receptor 4 [8] = biological target: T1, Melanocortin receptor 4; test: Inhibition of [125I]-AgRP(83132) (radioligand) binding to the hMC4R stably expressed in HEK293 cells;; assay type: cell-based; summary of the method: as §4
HEK293 [9] = test: Dose-dependent inhibition of cAMP production stimulated by 10 nM a-MSH in HEK293 cells;; assay type: functional, cell-based, Homo sapiens; summary of the method: as §3
Melanocortin receptor 3 [10] = biological target: T2, Melanocortin receptor 3; test: Inhibition of [125I]NDP-MSH (radioligand) binding to the human MC3R stably expressed in HEK293 cells; assay type: cell-based; summary of the method: as §1

Sequence of Melanocortin receptor 5 (P33032 whole entry): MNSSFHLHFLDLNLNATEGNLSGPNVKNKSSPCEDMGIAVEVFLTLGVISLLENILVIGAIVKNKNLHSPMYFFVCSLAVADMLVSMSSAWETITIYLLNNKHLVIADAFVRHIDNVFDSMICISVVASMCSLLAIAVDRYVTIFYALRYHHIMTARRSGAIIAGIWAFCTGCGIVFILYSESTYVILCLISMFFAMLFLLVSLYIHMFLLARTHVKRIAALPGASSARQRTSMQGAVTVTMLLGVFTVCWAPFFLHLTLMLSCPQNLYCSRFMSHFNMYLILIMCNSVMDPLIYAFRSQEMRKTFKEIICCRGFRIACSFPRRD
Sequence of Melanocyte-stimulating hormone receptor (Q01726 whole entry): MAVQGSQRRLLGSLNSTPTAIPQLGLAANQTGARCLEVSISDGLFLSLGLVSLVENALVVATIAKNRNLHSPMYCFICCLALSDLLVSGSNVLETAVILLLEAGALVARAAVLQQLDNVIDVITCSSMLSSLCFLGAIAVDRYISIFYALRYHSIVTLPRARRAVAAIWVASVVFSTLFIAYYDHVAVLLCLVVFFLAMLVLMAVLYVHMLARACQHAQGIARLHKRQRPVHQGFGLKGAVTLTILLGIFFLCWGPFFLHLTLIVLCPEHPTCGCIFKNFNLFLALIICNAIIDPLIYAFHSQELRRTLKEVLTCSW
T1 sequence (P32245 whole entry): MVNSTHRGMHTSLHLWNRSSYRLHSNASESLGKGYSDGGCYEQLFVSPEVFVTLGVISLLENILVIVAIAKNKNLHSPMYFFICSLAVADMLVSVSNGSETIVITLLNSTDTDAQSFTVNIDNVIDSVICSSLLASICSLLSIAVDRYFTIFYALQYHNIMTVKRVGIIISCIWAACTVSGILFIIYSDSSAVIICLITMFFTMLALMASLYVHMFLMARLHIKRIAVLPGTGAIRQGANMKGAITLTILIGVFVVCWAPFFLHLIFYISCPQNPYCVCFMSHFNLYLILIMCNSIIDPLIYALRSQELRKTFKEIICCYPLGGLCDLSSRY
T2 sequence (P41968 whole entry): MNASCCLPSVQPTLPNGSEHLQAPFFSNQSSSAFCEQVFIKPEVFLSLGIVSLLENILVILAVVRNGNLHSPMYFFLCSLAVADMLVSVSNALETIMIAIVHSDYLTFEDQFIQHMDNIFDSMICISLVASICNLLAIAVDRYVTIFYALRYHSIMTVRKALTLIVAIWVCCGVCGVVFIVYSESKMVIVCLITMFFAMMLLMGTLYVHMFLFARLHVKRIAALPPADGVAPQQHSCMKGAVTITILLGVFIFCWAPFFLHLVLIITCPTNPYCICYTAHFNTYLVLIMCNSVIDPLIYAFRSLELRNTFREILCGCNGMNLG

SMILES | Stimulation (Melanocortin receptor 4 [1]) [%] | Ki (Melanocortin receptor 4 [2]) [nM] | also measured
COc1ccc(CC(=O)NCC2(N3CCN(C(=O)[C@@H](Cc4ccc(Cl)cc4Cl)NC(=O)CCN)CC3)CCCCC2)cc1OC | 2.7 | 18 | –
NCCC(=O)N[C@H](Cc1ccc(Cl)cc1Cl)C(=O)N1CCN(C2(CNCc3ccc(F)cc3)CCCCC2)CC1 | 6.4 | 61 | –
NCCC(=O)N[C@H](Cc1ccc(Cl)cc1Cl)C(=O)N1CCN(C2(CNC(=O)c3ccc(Cl)cc3)CCCCC2)CC1 | 10 | 210 | –
NCCC(=O)N[C@H](Cc1ccc(Cl)cc1Cl)C(=O)N1CCN(C2(CNC(=O)c3cccnc3)CCCCC2)CC1 | 4.3 | 220 | –
CN(C)c1ccc(CNCC2(N3CCN(C(=O)[C@@H](Cc4ccc(Cl)cc4Cl)NC(=O)CCN)CC3)CCCCC2)cc1 | 4.2 | 110 | –
NCCC(=O)N[C@H](Cc1ccc(Cl)cc1Cl)C(=O)N1CCN(C2(CNCc3nccs3)CCCCC2)CC1 | 4.9 | 49 | –
NCCC(=O)N[C@H](Cc1ccc(Cl)cc1Cl)C(=O)N1CCN(C2(CNCc3ccccc3F)CCCCC2)CC1 | 4.7 | 12 | IC50 (HEK293 [3]): 760 nM; Ki (Melanocortin receptor 4 [4]): 13 nM; Ki (Melanocortin receptor 3 [5]): 2300 nM; Inhibition [6]: 45%; Ki (Melanocortin receptor 5): 1400 nM
COc1ccccc1C(=O)NCC1(N2CCN(C(=O)[C@@H](Cc3ccc(Cl)cc3Cl)NC(=O)CCN)CC2)CCCCC1 | 6.5 | 350 | –
NCCC(=O)N[C@H](Cc1ccc(Cl)cc1Cl)C(=O)N1CCN(C2(CNCCc3ccccc3)CCCCC2)CC1 | 0.4 | 11 | Ki (Melanocortin receptor 3 [5]): 3200 nM; IC50 (HEK293 [7]): 430 nM; Inhibition [6]: 44%; Ki (Melanocortin receptor 5): 1200 nM
CN(C)c1ccc(NC(=O)NCC2(N3CCN(C(=O)[C@@H](Cc4ccc(Cl)cc4Cl)NC(=O)CCN)CC3)CCCCC2)cc1 | 2.7 | 62 | –
NCCC(=O)N[C@H](Cc1ccc(Cl)cc1Cl)C(=O)N1CCN(C2(CNC(=O)Nc3ccc(Cl)cc3)CCCCC2)CC1 | 5.9 | 420 | –
NCCC(=O)N[C@H](Cc1ccc(Cl)cc1Cl)C(=O)N1CCN(C2(CNC(=O)c3cccs3)CCCCC2)CC1 | 5.1 | 230 | –
NCCC(=O)N[C@H](Cc1ccc(Cl)cc1Cl)C(=O)N1CCN(C2(CNC(=O)c3ccco3)CCCCC2)CC1 | 4.5 | 260 | –
NCCC(=O)N[C@H](Cc1ccc(Cl)cc1Cl)C(=O)N1CCN(C2(CNC(=O)c3ccc(OC(F)(F)F)cc3)CCCCC2)CC1 | 8.9 | 400 | –
COc1cccc(CC(=O)NCC2(N3CCN(C(=O)[C@@H](Cc4ccc(Cl)cc4Cl)NC(=O)CCN)CC3)CCCCC2)c1 | 1.8 | 7.6 | Ki (Melanocortin receptor 3 [5]): 650 nM; Ki [6]: 2800 nM; Ki (Melanocortin receptor 5): 470 nM
NCCC(=O)N[C@H](Cc1ccc(Cl)cc1Cl)C(=O)N1CCN(C2(CNC(=O)Cc3ccccc3)CCCCC2)CC1 | 1.6 | 8.8 | Ki (Melanocortin receptor 4 [8]): 6.4 nM; IC50 (HEK293 [9]): 260 nM; Ki (Melanocortin receptor 3 [5]): 710 nM; Inhibition [6]: 47%; Ki (Melanocortin receptor 5): 920 nM

SMILES | Stimulation (Melanocortin receptor 4 [1]) [%] | Ki (Melanocortin receptor 4 [2]) [nM] | also measured
CC(C)(C)c1ccc(C(=O)NCC2(N3CCN(C(=O)[C@@H](Cc4ccc(Cl)cc4Cl)NC(=O)CCN)CC3)CCCCC2)cc1 | 8.2 | 520 | –
NCCC(=O)N[C@H](Cc1ccc(Cl)cc1Cl)C(=O)N1CCN(C2(CNC(=O)Nc3ccc(F)cc3)CCCCC2)CC1 | 5.5 | 210 | –
NCCC(=O)N[C@H](Cc1ccc(Cl)cc1Cl)C(=O)N1CCN(C2(CNCc3ccc(C(F)(F)F)cc3)CCCCC2)CC1 | 4.1 | 45 | –
NCCC(=O)N[C@H](Cc1ccc(Cl)cc1Cl)C(=O)N1CCN(C2(CNC(=O)C(F)(F)F)CCCCC2)CC1 | 0.9 | 490 | –
NCCC(=O)N[C@H](Cc1ccc(Cl)cc1Cl)C(=O)N1CCN(C2(CNCc3cccs3)CCCCC2)CC1 | 8.1 | 12 | Ki (Melanocortin receptor 3 [10]): 2400 nM; Ki (Melanocortin receptor 5): 1900 nM
NCCC(=O)N[C@H](Cc1ccc(Cl)cc1Cl)C(=O)N1CCN(C2(CNC(=O)c3ccncc3)CCCCC2)CC1 | 4.4 | 150 | –
NCCC(=O)N[C@H](Cc1ccc(Cl)cc1Cl)C(=O)N1CCN(C2(CNC(=O)c3ccccc3)CCCCC2)CC1 | 5.1 | 220 | –
CC(C)(C)CCNCC1(N2CCN(C(=O)[C@@H](Cc3ccc(Cl)cc3Cl)NC(=O)CCN)CC2)CCCCC1 | 3.6 | 340 | –
NCCC(=O)N[C@H](Cc1ccc(Cl)cc1Cl)C(=O)N1CCN(C2(CNC(=O)c3ccc(C(F)(F)F)cc3)CCCCC2)CC1 | 8.7 | 340 | –
NCCC(=O)N[C@H](Cc1ccc(Cl)cc1Cl)C(=O)N1CCN(C2(CNC(=O)Nc3ccc([N+](=O)[O-])cc3)CCCCC2)CC1 | 11 | 540 | –
CC(C)CNCC1(N2CCN(C(=O)[C@@H](Cc3ccc(Cl)cc3Cl)NC(=O)CCN)CC2)CCCCC1 | 0.7 | 180 | –
N#Cc1ccc(CNCC2(N3CCN(C(=O)[C@@H](Cc4ccc(Cl)cc4Cl)NC(=O)CCN)CC3)CCCCC2)cc1 | 5 | 92 | –
Cc1ccc(C(=O)NCC2(N3CCN(C(=O)[C@@H](Cc4ccc(Cl)cc4Cl)NC(=O)CCN)CC3)CCCCC2)cc1 | 7.8 | 270 | –
NCCC(=O)N[C@H](Cc1ccc(Cl)cc1Cl)C(=O)N1CCN(C2(CNC(=O)c3ccc(Br)cc3)CCCCC2)CC1 | 12 | 240 | –
NCCC(=O)N[C@H](Cc1ccc(Cl)cc1Cl)C(=O)N1CCN(C2(CNCCCc3ccccc3)CCCCC2)CC1 | 2.8 | 60 | –

Continued by falling Ki (Melanocortin receptor 4 [2]), values first:

Stimulation (Melanocortin receptor 4 [1]) [%] | Ki (Melanocortin receptor 4 [2]) [nM] | SMILES | also measured
0.5 | 290 | NCCC(=O)N[C@H](Cc1ccc(Cl)cc1Cl)C(=O)N1CCN(C2(CN)CCCCC2)CC1 | –
12 | 260 | COC(=O)c1ccc(NC(=O)NCC2(N3CCN(C(=O)[C@@H](Cc4ccc(Cl)cc4Cl)NC(=O)CCN)CC3)CCCCC2)cc1 | –
7.7 | 250 | COc1ccc(C(=O)NCC2(N3CCN(C(=O)[C@@H](Cc4ccc(Cl)cc4Cl)NC(=O)CCN)CC3)CCCCC2)cc1 | –
5.1 | 220 | NCCC(=O)N[C@H](Cc1ccc(Cl)cc1Cl)C(=O)N1CCN(C2(CNCC3CCCCC3)CCCCC2)CC1 | –
7.9 | 190 | NCCC(=O)N[C@H](Cc1ccc(Cl)cc1Cl)C(=O)N1CCN(C2(CNC(=O)c3ccc(F)cc3)CCCCC2)CC1 | –
6.7 | 120 | NCCC(=O)N[C@H](Cc1ccc(Cl)cc1Cl)C(=O)N1CCN(C2(CNC(=O)c3ccc([N+](=O)[O-])cc3)CCCCC2)CC1 | –
1 | 36 | COc1ccc(NC(=O)NCC2(N3CCN(C(=O)[C@@H](Cc4ccc(Cl)cc4Cl)NC(=O)CCN)CC3)CCCCC2)cc1 | –
3 | 36 | NCCC(=O)N[C@H](Cc1ccc(Cl)cc1Cl)C(=O)N1CCN(C2(CNCc3ccccn3)CCCCC2)CC1 | –
1.4 | 23 | NCCC(=O)N[C@H](Cc1ccc(Cl)cc1Cl)C(=O)N1CCN(C2(CNC(=O)Cc3ccc(Cl)cc3)CCCCC2)CC1 | –
2.4 | 22 | NCCC(=O)N[C@H](Cc1ccc(Cl)cc1Cl)C(=O)N1CCN(C2(CNCc3ccc(OC(F)(F)F)cc3)CCCCC2)CC1 | –
2.3 | 21 | NCCC(=O)N[C@H](Cc1ccc(Cl)cc1Cl)C(=O)N1CCN(C2(CNC(=O)Cc3ccc(F)cc3)CCCCC2)CC1 | –
5.1 | 18 | NCCC(=O)N[C@H](Cc1ccc(Cl)cc1Cl)C(=O)N1CCN(C2(CNCc3ccccc3)CCCCC2)CC1 | –
3.4 | 8.4 | NCCC(=O)N[C@H](Cc1ccc(Cl)cc1Cl)C(=O)N1CCN(C2(CNC(=O)Cc3cccs3)CCCCC2)CC1 | Ki (Melanocortin receptor 3 [5]): 1100 nM; Ki [6]: 4600 nM; Ki (Melanocortin receptor 5): 480 nM
0.6 | 4.2 | COc1ccc(CC(=O)NCC2(N3CCN(C(=O)[C@@H](Cc4ccc(Cl)cc4Cl)NC(=O)CCN)CC3)CCCCC2)cc1 | IC50 (HEK293 [3]): 150 nM; Ki (Melanocortin receptor 4 [4]): 2.8 nM; Ki (Melanocortin receptor 3 [5]): 1100 nM; Ki [6]: 5700 nM; Ki (Melanocortin receptor 5): 540 nM
